Laboratory results from ChEMBL document CHEMBL1933020, “A novel series of glucagon receptor antagonists with reduced molecular weight and lipophilicity” (Bioorg Med Chem Lett, 2012).
Values after ≈ are worked out from the molar mass of the structure shown.

Tests used:
[1] = target: T1, Glucagon receptor (Homo sapiens, UniProt P47871); test: Displacement of [125I]Glucagon-Cex from human GCGR
Procedure, shortened: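 Displacement of [125I]glucagon-Cex from membranes containing the human glucagon receptor, run with 0.2% BSA. Values are geometric means of n ≥ 2 determinations.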

[2] = target: T1, Glucagon receptor; test: Antagonist activity at human GCGR assessed as inhibition of glucagon-induced cAMP accumulation in cell-based assay; format: functional
Procedure, shortened: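 Cell line expressing the human glucagon receptor. Antagonism was measured as inhibition of glucagon-induced cAMP production. […] Values are geometric means of n ≥ 2 determinations.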

[3] = Lipophilicity, log D of the compound in octanol-phosphate buffer at pH 7.4; format: physicochemical; settings: octanol/phosphate buffer, read-out: logD
Procedure, shortened: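 Shake-flask partition between octanol and buffer at pH 7.4.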

[4] = Permeability across low transporter-containing MDCK2 cells; format: ADME, cell-based, Canis lupus familiaris, MDCK-II; settings: dog, MDCK; read-out: permeability
[5] = Kinetic solubility of the compound at pH 6.5; format: physicochemical; settings: buffer, read-out: Kinetic_solubility
[6] = target: Glucagon-like peptide 1 receptor (Homo sapiens, UniProt P43220); test: Displacement of [125I]GLP-1 from human GLP1R
Sequence of Glucagon-like peptide 1 receptor (P43220 whole entry): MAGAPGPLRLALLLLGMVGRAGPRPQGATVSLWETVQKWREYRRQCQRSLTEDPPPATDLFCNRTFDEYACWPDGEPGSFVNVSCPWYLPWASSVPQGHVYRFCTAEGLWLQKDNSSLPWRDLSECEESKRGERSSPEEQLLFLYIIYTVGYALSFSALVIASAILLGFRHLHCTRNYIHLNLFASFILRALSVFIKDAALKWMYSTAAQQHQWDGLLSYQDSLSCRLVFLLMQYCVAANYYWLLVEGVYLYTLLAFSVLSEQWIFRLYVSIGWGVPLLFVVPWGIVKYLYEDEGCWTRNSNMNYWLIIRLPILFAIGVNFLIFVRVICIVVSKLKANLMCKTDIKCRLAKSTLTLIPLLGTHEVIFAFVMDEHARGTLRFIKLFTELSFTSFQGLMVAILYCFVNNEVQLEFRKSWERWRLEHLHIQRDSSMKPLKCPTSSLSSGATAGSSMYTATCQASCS
Procedure, shortened: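 Displacement of [125I]GLP-1 from membranes expressing the human GLP-1 receptor.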

[7] = target: T2, Gastric inhibitory polypeptide receptor (Homo sapiens, UniProt P48546); test: Displacement of [125I]GIP from human GIPR
T2 sequence (P48546 whole entry): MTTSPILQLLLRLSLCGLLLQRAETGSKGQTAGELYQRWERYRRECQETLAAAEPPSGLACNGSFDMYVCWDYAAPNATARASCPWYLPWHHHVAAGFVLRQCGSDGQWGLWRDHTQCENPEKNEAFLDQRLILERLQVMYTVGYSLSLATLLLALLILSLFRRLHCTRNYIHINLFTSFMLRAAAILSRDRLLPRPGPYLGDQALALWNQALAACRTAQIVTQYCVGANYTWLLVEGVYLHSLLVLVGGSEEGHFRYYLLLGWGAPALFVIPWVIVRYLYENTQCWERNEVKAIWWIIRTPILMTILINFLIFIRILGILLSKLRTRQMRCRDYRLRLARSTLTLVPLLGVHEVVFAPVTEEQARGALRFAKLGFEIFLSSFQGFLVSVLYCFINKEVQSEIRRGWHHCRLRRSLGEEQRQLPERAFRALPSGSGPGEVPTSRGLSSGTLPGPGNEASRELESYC

T1 sequence (P47871 whole entry): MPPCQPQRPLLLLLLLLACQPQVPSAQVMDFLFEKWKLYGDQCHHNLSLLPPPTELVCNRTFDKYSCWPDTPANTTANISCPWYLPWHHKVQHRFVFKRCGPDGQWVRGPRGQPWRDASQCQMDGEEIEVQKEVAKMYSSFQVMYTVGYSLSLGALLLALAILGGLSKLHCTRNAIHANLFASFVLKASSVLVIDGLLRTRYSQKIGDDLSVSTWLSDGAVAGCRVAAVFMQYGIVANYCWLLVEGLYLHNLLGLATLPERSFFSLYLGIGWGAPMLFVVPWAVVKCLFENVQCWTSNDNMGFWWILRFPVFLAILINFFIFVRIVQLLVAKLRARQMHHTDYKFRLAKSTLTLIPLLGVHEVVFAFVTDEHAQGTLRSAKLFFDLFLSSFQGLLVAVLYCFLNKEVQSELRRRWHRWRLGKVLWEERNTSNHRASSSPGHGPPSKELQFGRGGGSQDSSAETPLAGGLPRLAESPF

| Ki [1] | Kb [2] | SMILES | further results |
| --- | --- | --- | --- |
| 356 nM | 78 nM | CCCc1c(C(C)C)cc(C(C)C)c(C(C)O)c1-c1ccc(F)cc1 (centres undefined) |  |
| 85 nM | 430 nM | O=C(NC[C@@H](O)C(=O)O)c1ccc(CN(C(=O)Nc2cc(Cl)cc(Cl)c2)c2ccc(C3=CCCCC3)cc2)cc1 |  |
| 14700 nM | > 23600 nM | CCCC(Oc1cnn(-c2ccccc2C)c1)c1ccc(C(=O)NCCC(=O)O)cc1 (racemic) |  |
| 1110 nM | > 20900 nM | CCCC(Oc1cnn(-c2cccc(C)c2)c1)c1ccc(C(=O)NCCC(=O)O)cc1 (racemic) |  |
| 968 nM | > 12900 nM | CCCC(Oc1cnn(-c2ccc(C)cc2)c1)c1ccc(C(=O)NCCC(=O)O)cc1 (racemic) |  |
| 556 nM | 4530 nM | CCCC(Oc1cnn(-c2cccc(CC)c2)c1)c1ccc(C(=O)NCCC(=O)O)cc1 (racemic) |  |
| 214 nM | 3420 nM | CCCC(Oc1cnn(-c2ccc(CC)cc2)c1)c1ccc(C(=O)NCCC(=O)O)cc1 (racemic) |  |
| 1090 nM | 16900 nM | CCCC(Oc1cnn(-c2cccc(Cl)c2)c1)c1ccc(C(=O)NCCC(=O)O)cc1 (racemic) |  |
| 600 nM | > 7520 nM | CCCC(Oc1cnn(-c2ccc(Cl)cc2)c1)c1ccc(C(=O)NCCC(=O)O)cc1 (racemic) |  |
| 2160 nM | > 19100 nM | CCCC(Oc1cnn(-c2cccc(OC)c2)c1)c1ccc(C(=O)NCCC(=O)O)cc1 (racemic) |  |
| 1980 nM | > 21300 nM | CCCC(Oc1cnn(-c2ccc(OC)cc2)c1)c1ccc(C(=O)NCCC(=O)O)cc1 (racemic) |  |
| 126 nM |  | CCCC(Oc1cnn(-c2ccc(C(F)(F)F)cc2)c1)c1ccc(C(=O)NCCC(=O)O)cc1 (racemic) [listing 1 of 2 here] |  |
| 1190 nM | 16400 nM | CCCC(Oc1cnn(-c2ccc(C(F)(F)F)cn2)c1)c1ccc(C(=O)NCCC(=O)O)cc1 (racemic) |  |
| 1450 nM | 21500 nM | CCCC(Oc1cnn(-c2ccc(C(F)(F)F)nc2)c1)c1ccc(C(=O)NCCC(=O)O)cc1 (racemic) |  |
|  | 992 nM | CCCC(Oc1cnn(-c2ccc(C(F)(F)F)cc2)c1)c1ccc(C(=O)NCCC(=O)O)cc1 (racemic) [listing 2 of 2 here] |  |
| 430 nM |  | CCCC(Oc1cnn(-c2ccc(C(F)(F)F)cc2)c1)c1ccc(C(=O)NCCC(=O)O)cc1 (single isomer, unassigned; (+)) | logD [3]: 2.33; Papp [4]: 7.74 ×10⁻⁶ cm/s; solubility kinetic [5]: 53 µM (≈ 25.2 µg/mL); Ki [6]: 21800 nM; Ki [7]: 4080 nM |
